# SKN-1 inh = C. elegans SKN-1 inhibition | 360,000 compounds, 0.49% hits | C. elegans VP596 Pgst-4::GFP/RFP ratio, acrylamide-induced, 24 h | AID 624304 | inhibition, % at 21.8 µM;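 active = interference check ratio from 0.5 to 1.5 plus GFP to RFP signal ratio inhibition reaching or exceeding a fixed threshold, cut at about 30% in these data, passing the limit was not always enough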
# Rin1 Abl inh = human Rin1-Abl interaction inhibition | 360,000 compounds, 0.4% hits | P00519+Q13671 | inhibition, % at 7.35 µM | TR-FRET Rin1/Abl binding, biochemical | AID 588664; in the data active = inhibition above about 5%, passing the limit was not always enough
# Arr AP2 block = human beta-arrestin and AP2 interaction inhibition; FITC-arrestin peptide / GST-AP2 beads, flow cytometry; AP2 beta2 appendage carries R879A mutation; 340,000 compounds, 0.31% hits; inhibition, % at 10 µM;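 active = inhibition above a set limit, near 3 SD of compounds lacking own fluorescence, cut at about 54% in these data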;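 also: plate controls were DMSO wells for no effect and 5 µM unlabelled arrestin peptide for full effect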
#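 test system = AP2 appendage R879A on GSH beads | buffer or medium = PBS plus Tween 20 (0.05%) and BSA (0.1%) | incubation = 12 min plus 1 h, RT | detection = bead flow cytometry, FITC channel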
# MT1-MMP act inh = MT1-MMP (human) activation inhibition | P50281 | HT1080 RFP-PRO-GFP cells, GFP/RFP ratio fluorescence, overnight; percent of plate control window, DMSO zero | GFP/RFP ratio change, % at 20 µM | 360,000 compounds, 0.061% hits | AID 651647;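 active = GFP/RFP ratio change of at least 30% with cell ATP level not reduced by more than half and red fluorescence within 50% of control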
#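 Material: RFP-PRO-GFP reporter HT1080 cells. Dosing: single-point 20 µM compound, 1% DMSO. Controls: DMSO and RFP-L50D-GFP cell wells. Timing: cells overnight before dosing, compound overnight, 37 °C, 5% CO2. Measure: GFP/RFP fluorescence ratio.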
# Tb MetRS inh = Trypanosoma brucei MetRS inhibition | inhibition, % at 11.9 µM | 360,000 compounds, 0.4% hits | purified T. brucei MetRS, ATP depletion, Kinase-Glo luminescence;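 active = inhibition above a per-plate cutoff of the control wells' mean inhibition plus 3 SD, cut at about 5.5% in these data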;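 also: 0% = DMSO wells median and 100% = median of wells with control inhibitor compound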
#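 Test system – parasite MetRS enzyme · Reagent – substrates ATP, L-methionine and bulk Escherichia coli tRNA · Doses – 11.9 µM compound single dose, 0.9% DMSO · Times – 15 min enzyme-compound preincubation, 2 h reaction, 10 min detection, 25 °C · Signal – Kinase-Glo luminescence, ATP depletion format · Controls – DMSO-only wells as low control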
# Tb MetRS conf = confirmation of Trypanosoma brucei MetRS inhibitors; 1,400 compounds, 93% hits; shares compounds with Tb MetRS inh; inhibition, % at 11.9 µM; T. brucei MetRS enzyme, luminescence (ATP depletion); in the data active = inhibition above about 7%
# Jurkat cytotox = counter-screen for T. brucei MetRS inhibitors: Jurkat cell cytotoxicity | shares compounds with Tb MetRS inh | Jurkat cells viability, ATP luminescence | inhibition, % at 8.3 µM | 1,400 compounds, 12% hits | AID 624413; in the data active = inhibition above about 15%;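 also: 0% = vehicle and 100% = reference inhibitor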
# Tb MetRS inh FP = inhibits T. brucei methionyl tRNA synthetase in orthogonal FP test | AID 651607 | inhibition, % at 11.9 µM | 1,400 compounds, 44% hits | purified T. brucei MetRS, fluorescence polarization | shares compounds with Tb MetRS inh; in the data active = inhibition above about 17%;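 also: 0% = vehicle wells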
# The depositor's hits bear a star; · = no result shown. Compounds with a hit are over-represented: about 1.6% of the library has one in this group of screens.
SMILES,SKN-1 inh,Rin1 Abl inh,Arr AP2 block,MT1-MMP act inh,Tb MetRS inh,Tb MetRS conf,Jurkat cytotox,Tb MetRS inh FP
O=C(O)c1cnn2c(-c3ccccc3)ccnc12,14,-1,-14,2,-2,·,·,·
CCNC(=O)N(CC)C[C@H]1N[C@@](C)(C(=O)OC)[C@H]2C(=O)N(Cc3ccccc3)C(=O)[C@@H]12,6,1,-7,0,2,·,·,·
Cc1ccc(C)c(OCCC(=O)Nc2cccc(S(=O)(=O)NC3=NCCCCC3)c2)c1,-9,4,11,7,7.0*,22*,6,18*
O=C(Nc1cc(Cl)ccc1-n1cncn1)c1ccc([N+](=O)[O-])o1,6,0,-1,-6,0,·,·,·
Cc1cccc(NC(=O)CCNC(=O)c2ccc(Br)cc2)c1,6,0,17,-1,31*,56*,1,70*
CC(N)C(=O)NC(C(=O)NC(C)C(=O)Nc1cccc2ccccc12)C(C)C (stereo not given),-6,-4,·,5,1,·,·,·
Cc1cc(C)nc(NS(=O)(=O)c2ccc(NC(=O)Nc3ccccc3)cc2)n1,8,0,8,8,13*,16*,2,5
NC(=O)NCc1cccc(Cl)c1,7,3,-6,-2,0,·,·,·
Cc1cc2nc(-c3ccc(Cl)cc3)c(CC3CCCCC3)n2c(C)c1Br,2,·,·,-5,0,·,·,·
Cn1c(SCC(=O)Nc2ccc3cn[nH]c3c2)nnc1-c1cccs1,-14,-3,26,-5,0,·,·,·
COc1ccc(NC(=O)C2(C)Cc3c(-c4ccc5c(c4)OCO5)ccnc3O2)cn1 (stereo not given),9,5,·,9,0,·,·,·
O=C(Cn1c(NCCO)nc2ccccc21)Nc1cccc(S(=O)(=O)N2CCCC2)c1,8,3,-13,3,11*,48*,4,16
Nc1c(NC(=O)CC[n+]2ccccc2)cccc1[N+](=O)[O-],3,-5,-4,-1,11*,18*,-4,2
CCOc1ccccc1NC(=O)c1ccc(OCC)c([N+](=O)[O-])c1,-3,2,20,8,-1,·,·,·
COc1ccc(CCCNC(=O)C2(C)Cc3c(-c4cccc(C(N)=O)c4)ccnc3O2)cc1 (stereo not given),10,4,·,0,6.6*,5,49*,1
Cc1ccc2[nH]c3c(N4CCc5ccccc5C4)ncnc3c2c1,-7,-2,2,8,12*,5,47*,9
Cc1ccc2nc(/C(C#N)=C/c3ccc(-c4ccccc4C(=O)O)o3)[nH]c2c1,20,-4,4,-130,6.0*,22*,4,4
Cc1ccccc1N1CCN(C2CCCN(C(=O)c3ccnn3C)C2)CC1 (stereo not given),4,0,-12,1,0,·,·,·
O=S(=O)(Nn1c(O)c(C=C2N=c3ccccc3=N2)sc1=S)c1ccccc1,-8,1,-10,1,55*,65*,-5,39*
C=CCc1cccc(CNc2nc3ccccc3n2CCC)c1O,4,-4,5,-8,19*,31*,5,18*
NCCSC1CC(=O)N(c2ccc(Cl)c(Cl)c2)C1=O (stereo not given),12,1,9,1,0,·,·,·
Cc1ccc2nc(-c3cccc(Br)c3)cc(C(=O)NCC3CCCO3)c2c1 (stereo not given),-9,1,-6,3,-1,·,·,·
C=CC(=O)Nc1cccc(Oc2ccnc3[nH]ccc23)c1,19,1,-5,-1,1,·,·,·
O=c1[nH][nH]c2c1[C@H](c1ccc(Cl)cc1)O[C@H](C1CCCCC1)C2,0,·,·,10,-1,·,·,·
O=C(NCC1CC1)c1ccc(Nc2nc3ccc(Br)cc3[nH]2)cc1,-7,-1,-9,7,7.3*,46*,8,20*
SMILES,SKN-1 inh,Rin1 Abl inh,Arr AP2 block,MT1-MMP act inh,Tb MetRS inh,Tb MetRS conf,Jurkat cytotox,Tb MetRS inh FP
O=C1/C(=C/N(C(=O)c2ccco2)c2ccc(Cl)cc2)Sc2ccccc21,27,-2,35,-15,-1,·,·,·
COCCN(Cc1ccc(C)cc1)C(=O)[C@H]1O[C@@H](n2ccc(N)nc2=O)[C@H](O)[C@@H]1O,7,3,·,6,0,·,·,·
Brc1cccc(CNc2nc3ccccc3n2CCN2CCOCC2)c1,9,0,4,2,7.5*,20*,8,5
O=C(CCCNC(=O)c1ccc(Cl)cc1)Nc1ccc(Br)cc1,2,5,5,2,9.1*,60*,6,43*
CCO[C@H]1OC(C(=O)NCc2nc3ccccc3[nH]2)=C[C@@H](c2ccc(C(F)(F)F)cc2)[C@@H]1CCCO,7,0,1,4,11*,35*,6,12
O=C1NC[C@H](CCCCN2C[C@H](Cc3ccc(O)cc3)N(CC3CCCCC3)C(=O)C2=O)N(CC2CCCCC2)C1=O,5,·,·,7,0,·,·,·
CC(=O)N1CCC(C(=O)N2c3ccccc3N=C(c3ccc(C(F)(F)F)cc3)C2C(=O)NC(C)C)CC1 (stereo not given),-8,·,·,-4,-1,·,·,·
Fc1ccc(F)c(CNc2ncnc3cc(Cl)ccc23)c1,-2,-1,-8,0,7.3*,21*,14,10
CCO[C@@H]1OC(C(=O)NCc2nc3ccccc3[nH]2)=C[C@H](c2ccc(C(F)(F)F)cc2)[C@H]1CCCO,-3,1,-3,1,33*,61*,3,38*
O=C(NNS(=O)(=O)c1ccccc1[N+](=O)[O-])c1cc2ccccc2cc1O,1,0,4,-1,34*,49*,2,24*
O=C(CCNS(=O)(=O)c1ccc(Br)s1)Nc1ccc(Cl)cc1,4,4,-11,3,78*,85*,8,69*
Cc1ccc(S(=O)(=O)N2[C@@H](c3ccc(Br)cc3)C(C(=O)O)=CC[C@H]2c2cccs2)cc1,-3,0,26,-4,1,·,·,·
Cc1cc(Br)ccc1NC(=O)C1CSC2(C)CCC(=O)N12 (stereo not given),15,-2,-2,3,0,·,·,·
